Data from ChEMBL document CHEMBL1138555, “N-acylated and N,N'-diacylated imidazolidine-2-thione derivatives and N,N'-diacylated tetrahydropyrimidine-2(1H)-thione analogues: synthesis and antiproliferative activity” (Eur J Med Chem, 2009).

system: OVCAR-8; assay: Growth inhibition of human OVCAR8 cells after 48 hrs by sulforhodamine B assay; type: functional; details: OVCAR-8, 48 h
Outline: (§1)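 NCI screen panel. Five 10-fold concentrations from 10^-4 to 10^-8 M. Exposure for the last 48 h of a 72 h incubation. Growth estimated by sulforhodamine B protein assay. GI50 is the concentration giving 50% growth inhibition. Where that level was not reached or was exceeded, the value is given as above or below the highest or lowest concentration tested.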

Compound	GI50 [µM]
O=C(c1ccc(Cl)cc1Cl)N1CCN(C(=O)c2ccc(Cl)cc2Cl)C1=S	22.1

system: NCI-H322M; assay: Growth inhibition of human NCI-H322M cells after 48 hrs by sulforhodamine B assay; type: functional; details: not given; outline: as §1

Compound	GI50 [µM]
O=C(c1ccc(Cl)cc1Cl)N1CCN(C(=O)c2ccc(Cl)cc2Cl)C1=S	18.1

system: HCT-15; assay: Growth inhibition of human HCT15 cells after 48 hrs by sulforhodamine B assay; type: functional; details: HCT-15, 48 h; outline: as §1

Compound	GI50 [µM]
O=C(c1ccc(Cl)cc1Cl)N1CCN(C(=O)c2ccc(Cl)cc2Cl)C1=S	22.1

system: SK-MEL-2; assay: Growth inhibition of human SK-MEL-2 cells after 48 hrs by sulforhodamine B assay; type: functional; details: SK-MEL-2, 48 h; outline: as §1

Compound	GI50 [µM]
O=C(c1ccc(Cl)cc1Cl)N1CCN(C(=O)c2ccc(Cl)cc2Cl)C1=S	18.4

system: TK-10; assay: Growth inhibition of human TK10 cells after 48 hrs by sulforhodamine B assay; type: functional; details: TK-10, 48 h
Outline: (§2)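 NCI in vitro panel screen. Compounds tested at five 10-fold dilutions, 10^-4 to 10^-8 M. Cells in 96-well plates were exposed for the last 48 h of a 72 h incubation. Viability/growth was read by sulforhodamine B protein assay. GI50 is the concentration giving 50% growth inhibition. Values beyond the tested range are reported as greater or less than the maximum or minimum concentration.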

Compound	GI50 [µM]
O=C(c1ccc(Cl)cc1Cl)N1CCN(C(=O)c2ccc(Cl)cc2Cl)C1=S	36.3

system: HT-29; assay: Growth inhibition of human HT-29 cells after 48 hrs by sulforhodamine B assay; type: functional; details: HT-29, 48 h; outline: as §1

Compound	GI50 [µM]
O=C(c1ccc(Cl)cc1Cl)N1CCN(C(=O)c2ccc(Cl)cc2Cl)C1=S	20.4

system: LOX IMVI; assay: Growth inhibition of human LOXIMVI cells after 48 hrs by sulforhodamine B assay; type: functional; details: not given; outline: as §1

Compound	GI50 [µM]
O=C(c1ccc(Cl)cc1Cl)N1CCN(C(=O)c2ccc(Cl)cc2Cl)C1=S	17.1

system: MDA-N; assay: Growth inhibition of human MDA-N cells after 48 hrs by sulforhodamine B assay; type: functional; details: not given
Outline: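 NCI screen panel. Five 10-fold concentrations from 10^-4 to 10^-8 M. Exposure for the last 48 h of a 72 h incubation. Growth estimated by sulforhodamine B protein assay. Where that level was not reached or was exceeded, the value is given as above or below the highest or lowest concentration tested.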

Compound	GI50 [µM]
O=C(c1ccc(Cl)cc1Cl)N1CCN(C(=O)c2ccc(Cl)cc2Cl)C1=S	20

system: K562; assay: Growth inhibition of human K562 cells after 48 hrs by sulforhodamine B assay; type: functional; details: K562, 48 h; outline: as §1

Compound	GI50 [µM]
O=C(c1ccc(Cl)cc1Cl)N1CCN(C(=O)c2ccc(Cl)cc2Cl)C1=S	31.4

system: U-251; assay: Growth inhibition of human U251 cells after 48 hrs by sulforhodamine B assay; type: functional; details: U-251, 48 h; outline: as §2

Compound	GI50 [µM]
O=C(c1ccc(Cl)cc1Cl)N1CCN(C(=O)c2ccc(Cl)cc2Cl)C1=S	17.8

system: OVCAR-3; assay: Growth inhibition of human OVCAR-3 cells after 48 hrs by sulforhodamine B assay; type: functional; details: OVCAR-3, 48 h; outline: as §1

Compound	GI50 [µM]
O=C(c1ccc(Cl)cc1Cl)N1CCN(C(=O)c2ccc(Cl)cc2Cl)C1=S	19.7

system: MOLT-4; assay: Growth inhibition of human MOLT4 cells after 48 hrs by sulforhodamine B assay; type: functional; details: MOLT-4, 48 h; outline: as §1

Compound	GI50 [µM]
O=C(c1ccc(Cl)cc1Cl)N1CCN(C(=O)c2ccc(Cl)cc2Cl)C1=S	20.5

system: MDA-MB-435; assay: Growth inhibition of human MDA-MB-435 cells after 48 hrs by sulforhodamine B assay; type: functional; details: MDA-MB-435, 48 h; outline: as §1

Compound	GI50 [µM]
O=C(c1ccc(Cl)cc1Cl)N1CCN(C(=O)c2ccc(Cl)cc2Cl)C1=S	16.4

system: NCI/ADR-RES; assay: Growth inhibition of human NCI/ADR-RES cells after 48 hrs by sulforhodamine B assay; type: functional; details: not given; outline: as §1

Compound	GI50 [µM]
O=C(c1ccc(Cl)cc1Cl)N1CCN(C(=O)c2ccc(Cl)cc2Cl)C1=S	24.8

system: NCI-H23; assay: Growth inhibition of human NCI-H23 cells after 48 hrs by sulforhodamine B assay; type: functional; details: NCI-H23, 48 h; outline: as §1

Compound	GI50 [µM]
O=C(c1ccc(Cl)cc1Cl)N1CCN(C(=O)c2ccc(Cl)cc2Cl)C1=S	19.8

system: PC-3; assay: Growth inhibition of human PC3 cells after 48 hrs by sulforhodamine B assay; type: functional; details: PC-3, 48 h; outline: as §1

Compound	GI50 [µM]
O=C(c1ccc(Cl)cc1Cl)N1CCN(C(=O)c2ccc(Cl)cc2Cl)C1=S	22.7

system: OVCAR-4; assay: Growth inhibition of human OVCAR4 cells after 48 hrs by sulforhodamine B assay; type: functional; details: OVCAR-4, 48 h; outline: as §1

Compound	GI50 [µM]
O=C(c1ccc(Cl)cc1Cl)N1CCN(C(=O)c2ccc(Cl)cc2Cl)C1=S	25.8

system: SNB-75; assay: Growth inhibition of human SNB75 cells after 48 hrs by sulforhodamine B assay; type: functional; details: SNB-75, 48 h; outline: as §2

Compound	GI50 [µM]
O=C(c1ccc(Cl)cc1Cl)N1CCN(C(=O)c2ccc(Cl)cc2Cl)C1=S	22.3

system: BT-549; assay: Growth inhibition of human BT549 cells after 48 hrs by sulforhodamine B assay; type: functional; details: BT-549, 48 h; outline: as §1

Compound	GI50 [µM]
O=C(c1ccc(Cl)cc1Cl)N1CCN(C(=O)c2ccc(Cl)cc2Cl)C1=S	21.1

system: SF-539; assay: Growth inhibition of human SF539 cells after 48 hrs by sulforhodamine B assay; type: functional; details: SF-539, 48 h; outline: as §1

Compound	GI50 [µM]
O=C(c1ccc(Cl)cc1Cl)N1CCN(C(=O)c2ccc(Cl)cc2Cl)C1=S	27.2

system: RXF 393; assay: Growth inhibition of human RXF393 cells after 48 hrs by sulforhodamine B assay; type: functional; details: RXF 393, 48 h; outline: as §1

Compound	GI50 [µM]
O=C(c1ccc(Cl)cc1Cl)N1CCN(C(=O)c2ccc(Cl)cc2Cl)C1=S	18.5

system: M14; assay: Growth inhibition of human M14 cells after 48 hrs by sulforhodamine B assay; type: functional; details: M14, 48 h; outline: as §1

Compound	GI50 [µM]
O=C(c1ccc(Cl)cc1Cl)N1CCN(C(=O)c2ccc(Cl)cc2Cl)C1=S	16.3

system: HCC 2998; assay: Growth inhibition of human HCC2998 cells after 48 hrs by sulforhodamine B assay; type: functional; details: HCC 2998, 48 h; outline: as §1

Compound	GI50 [µM]
O=C(c1ccc(Cl)cc1Cl)N1CCN(C(=O)c2ccc(Cl)cc2Cl)C1=S	22

system: SN12C; assay: Growth inhibition of human SN12C cells after 48 hrs by sulforhodamine B assay; type: functional; details: not given; outline: as §2

Compound	GI50 [µM]
O=C(c1ccc(Cl)cc1Cl)N1CCN(C(=O)c2ccc(Cl)cc2Cl)C1=S	18.1

system: HCT-116; assay: Growth inhibition of human HCT116 cells after 48 hrs by sulforhodamine B assay; type: functional; details: HCT-116, 48 h; outline: as §1

Compound	GI50 [µM]
O=C(c1ccc(Cl)cc1Cl)N1CCN(C(=O)c2ccc(Cl)cc2Cl)C1=S	23.5

system: A549; assay: Growth inhibition of human A549 cells after 48 hrs by sulforhodamine B assay; type: functional; details: A549, 48 h; outline: as §1

Compound	GI50 [µM]
O=C(c1ccc(Cl)cc1Cl)N1CCN(C(=O)c2ccc(Cl)cc2Cl)C1=S	20.1

system: HOP-62; assay: Growth inhibition of human HOP62 cells after 48 hrs by sulforhodamine B assay; type: functional; details: HOP-62, 48 h; outline: as §1

Compound	GI50 [µM]
O=C(c1ccc(Cl)cc1Cl)N1CCN(C(=O)c2ccc(Cl)cc2Cl)C1=S	23.1

system: EKVX; assay: Growth inhibition of human EKVX cells after 48 hrs by sulforhodamine B assay; type: functional; details: not given; outline: as §1

Compound	GI50 [µM]
O=C(c1ccc(Cl)cc1Cl)N1CCN(C(=O)c2ccc(Cl)cc2Cl)C1=S	20.5

system: A498; assay: Growth inhibition of human A498 cells after 48 hrs by sulforhodamine B assay; type: functional; details: A498, 48 h; outline: as §1

Compound	GI50 [µM]
O=C(c1ccc(Cl)cc1Cl)N1CCN(C(=O)c2ccc(Cl)cc2Cl)C1=S	16.1

system: DU-145; assay: Growth inhibition of human DU145 cells after 48 hrs by sulforhodamine B assay; type: functional; details: DU-145, 48 h; outline: as §1

Compound	GI50 [µM]
O=C(c1ccc(Cl)cc1Cl)N1CCN(C(=O)c2ccc(Cl)cc2Cl)C1=S	30.6

system: KM12; assay: Growth inhibition of human KM12 cells after 48 hrs by sulforhodamine B assay; type: functional; details: KM12, 48 h; outline: as §1

Compound	GI50 [µM]
O=C(c1ccc(Cl)cc1Cl)N1CCN(C(=O)c2ccc(Cl)cc2Cl)C1=S	15.3

system: ACHN; assay: Growth inhibition of human ACHN cells after 48 hrs by sulforhodamine B assay; type: functional; details: not given; outline: as §1

Compound	GI50 [µM]
O=C(c1ccc(Cl)cc1Cl)N1CCN(C(=O)c2ccc(Cl)cc2Cl)C1=S	21.3

system: SF-268; assay: Growth inhibition of human SF268 cells after 48 hrs by sulforhodamine B assay; type: functional; details: SF-268, 48 h; outline: as §1

Compound	GI50 [µM]
O=C(c1ccc(Cl)cc1Cl)N1CCN(C(=O)c2ccc(Cl)cc2Cl)C1=S	24.5

system: NCI-H522; assay: Growth inhibition of human NCI-H522 cells after 48 hrs by sulforhodamine B assay; type: functional; details: NCI-H522, 48 h; outline: as §1

Compound	GI50 [µM]
O=C(c1ccc(Cl)cc1Cl)N1CCN(C(=O)c2ccc(Cl)cc2Cl)C1=S	18.2

system: CAKI-1; assay: Growth inhibition of human Caki1 cells after 48 hrs by sulforhodamine B assay; type: functional; details: CAKI-1, 48 h; outline: as §1

Compound	GI50 [µM]
O=C(c1ccc(Cl)cc1Cl)N1CCN(C(=O)c2ccc(Cl)cc2Cl)C1=S	22.1

system: MT4; assay: Antiproliferative activity against human MT4 cells assessed as reduction of growth by MTT assay; type: functional, cell-based; details: not given
Outline: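 MT-4 lymphoblastoid T cells (ATCC) in RPMI 1640 with 10% FCS, penicillin/streptomycin, checked for mycoplasma. 1 × 10⁴ mock-infected cells per well with serial dilutions from a 100 mM DMSO stock. Incubated 4 days at 37 °C, viable cells counted by MTT. IC50 versus untreated controls by linear regression. Mean of three separate experiments.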

Compound	IC50 [µM]
O=C(c1ccc(Cl)cc1Cl)N1CCN(C(=O)c2ccc(Cl)cc2Cl)C1=S	39

system: IGROV-1; assay: Growth inhibition of human IGROV1 cells after 48 hrs by sulforhodamine B assay; type: functional; details: IGROV-1, 48 h; outline: as §1

Compound	GI50 [µM]
O=C(c1ccc(Cl)cc1Cl)N1CCN(C(=O)c2ccc(Cl)cc2Cl)C1=S	21

system: HL-60(TB); assay: Growth inhibition of human HL-60(TB) cells after 48 hrs by sulforhodamine B assay; type: functional; details: HL-60, 48 h
Outline: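 NCI 60-cell-line screen protocol: cells exposed to compound at five 10-fold dilutions from 10^-4 to 10^-8 M for the last 48 h of a 72 h incubation. Sulforhodamine B protein assay estimated viability/growth. GI50 (50% growth inhibition) derived; where not reached or exceeded, reported as greater or less than the highest or lowest concentration tested.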

Compound	GI50 [µM]
O=C(c1ccc(Cl)cc1Cl)N1CCN(C(=O)c2ccc(Cl)cc2Cl)C1=S	16.6
